H69AR growth 86K = blocks growth of human H69AR lung tumor cells; H69AR lung tumor viability, ATP luminescence, 72 h; stronger effect = lower value; AID 598; viability, % at 10 µM; hit rate 6% among 85,000;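 active = viability at or below 40%; inactive = viability above 40%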;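 also: multidrug resistant small cell line overexpressing MRP-1 efflux transporter; 100% = mean luminescence of untreated control wells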
bCat KO growth = beta-catenin-lacking colon tumor cell growth suppression. HCT116 beta-catenin knockout viability, CellTiter-Glo, 60 h; stronger effect = lower value. viability, % at 10 µM. hit rate 1.5% among 140,000. AID 818;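 active = viability at or under a set limit, the compound median less 4 SD, cut at about 6% in these data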;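 also: 0% = Hyamine 1622 control at 20 µM and 100% = untreated cell control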
Lung fibro prol = blocks proliferation of human lung fibroblasts; LL 47 human lung fibroblast viability, ATP luminescence; stronger effect = lower value; viability, % at 10 µM; hit rate 1.1% among 85,000; AID 719;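 active = viability at or below 50% in the single dose screen; inactive = viability above 50%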;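 also: compound exposure lasted 72 h before the ATP readout; 100% = median luminescence of untreated cell-only wells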
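Material: Human LL 47 lung fibroblast cells | Input: 1,150 cells/well | Buffer or medium: IMEM plus 15% FBS | Compound dosing: 0.1% DMSO in all compound wells | Times: Overnight cell rest, 72 h compound treatment at 37 °C | Signal: CellTiter-Glo luminescence measuring cellular ATP | Measure: % viability versus median cells-only luminescence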
HUVEC inhibit = inhibitors of human endothelial cell proliferation. HUVEC proliferation, CellTiter-Glo luminescence, 72 h; stronger effect = lower value. viability, % at 10 µM (by protocol). hit rate 1.1% among 86,000;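 active = viability at or below 30%; inactive = viability above 30%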;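 also: 100% = median luminescence of DMSO-only cell control wells on each plate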
PTEN del growth = suppresses growth of cells with PTEN deletion; HCT116 PTEN-null viability, CellTiter-Glo, 60 h; stronger effect = lower value; viability, % at 10 µM; hit rate 1.2% among 140,000; AID 827;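 active = viability at or below a set limit, 4 SD under the median of all tested compounds, cut at about 3.7% in these data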;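 also: PTEN knockout HCT116 line with beta catenin targeted HCT116 as companion control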
Cav3 T inh = human Cav3.2 channel inhibition, primary screen; O95180; Cav3.2-expressing cells, Fluo-4 calcium fluorescence FDSS; stronger effect = lower value; B-score at 10 µM; hit rate 4% among 100,000; AID 449739;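 active = single-dose well whose peak fluorescence ratio is a statistical outlier from its plate by either plate-standardised score or position-corrected B-score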
The depositor's hits bear a star; x = no result shown. In the library only some 7.1% were active in any assay of this set; here they are far more common.

SMILES	H69AR growth 86K	bCat KO growth	Lung fibro prol	HUVEC inhibit	PTEN del growth	Cav3 T inh
CN1CCN(c2ccccc2NC(=O)c2ccc(OCc3ccccc3)cc2)CC1	x	3.4*	95	17*	6	-1.8
COP(=O)(OC)c1nc(-c2cccc3ccccc23)oc1N1CCOCC1	x	94	x	x	90	x
CC(C)(C)C(=O)Nc1cc(NC(=O)C(C)(C)C)cc(C(=O)Nc2cc(C(=O)O)cc(C(=O)O)c2)c1	x	90	x	x	100	x
Cc1cc(C(=O)CSc2nc3ccccc3c(=O)n2C)c(C)n1Cc1ccc2c(c1)OCO2	25*	7	81	24*	15	-0.3
c1ccc(-n2nnnc2Sc2ncnc3sc4c(c23)CCCC4)cc1	x	4.5*	x	x	4	x
CCN(C(=O)c1coc(=O)c(Br)c1)c1ccc2c(c1)OCO2	2.0*	83	92	77	85	0.24
CCN(Cc1ccccc1)S(=O)(=O)c1ccc(C(=O)Nc2nnc(-c3ccccc3OC)o2)cc1	51	24	78	65	18	x
Cn1c(=O)c2c(ncn2CC(=O)OCC(=O)Nc2cc(Cl)ccc2Cl)n(C)c1=O	x	91	x	x	88	x
CC(C)(c1ccccc1)c1ccc(OCCn2cnc3ccccc3c2=O)cc1	85	18	95	91	33	-6.5*
COc1cccc(Oc2cn[nH]c2-c2ccc(O)cc2O)c1	73	94	87	84	93	-2.7
COc1ccc(-c2ccc(-c3noc(-c4ccccc4OC)n3)c(OC)n2)cc1	34*	88	100	72	100	-0.21
O=C(CSCc1ccc(Cl)cc1)NCc1ccc2c(c1)OCO2	108	85	109	77	98	-6.1*
O=C(NCCO)/C(=C\c1ccc(Br)cc1)NC(=O)c1cccs1	x	88	x	x	96	x
NC(=O)C1CCN(C(=O)Nc2ccccc2)CC1	x	x	x	x	x	-0.1
Cn1c(=O)[nH]c(=O)c2c1nc(SCC(O)CO)n2Cc1ccccc1Cl (stereo not drawn)	81	91	100	94	95	0.4
CCNC(=O)NC(=O)CSc1cccc(C(F)(F)F)c1	85	103	105	92	108	-1.3
Cc1ccc(OCC(=O)N2CCN(c3nnc(-c4ccccc4)c4ccccc34)CC2)cc1	85	43	107	86	44	-9.7*
O=C(Nc1ccc(-c2noc(CCc3ccccc3)n2)cc1)c1cccnc1	5.5*	78	87	68	85	-0.54
CCN(CC)S(=O)(=O)c1ccc(Oc2ccccc2)cc1	103	76	96	100	78	-2.3
Cc1ccc(-c2cccc(OC(=O)c3ccccc3F)c2)cc1	x	96	x	x	92	x
CCCCCCCCCCCC(=O)c1c(O)cccc1O	x	x	x	x	x	0.23
CC(C)(C)OC(=O)N[C@@H](Cc1c[nH]c2ccccc12)c1nnc(SCC(N)=O)o1	97	90	94	101	94	0.079
C/C(=N\NC(=O)CC1N=C(Cc2ccccc2)NNC1=O)c1ccc(Cl)cc1Cl (stereo not drawn)	69	69	104	70	69	-4.7*
COc1cccc(Oc2cn[nH]c2-c2ccc(OC)cc2O)c1	8.1*	94	94	51	88	-4.9*
O=C(NNc1ccccc1[N+](=O)[O-])Nc1ccc(F)cc1	x	97	x	x	93	x
SMILES	H69AR growth 86K	bCat KO growth	Lung fibro prol	HUVEC inhibit	PTEN del growth	Cav3 T inh
Cc1ccc2nc(-c3ccc(N4C(=N)SC5CS(=O)(=O)CC54)cc3)sc2c1 (stereo not drawn)	x	75	x	x	75	x
Cc1ccccc1CS(=O)(=O)c1nnc([C@H](Cc2ccccc2)NC(=O)OC(C)(C)C)o1	1.2*	3.5*	5.5*	62	2.8*	-1.4
O=C(CSc1nnc(C2COc3ccccc3O2)o1)N1CCCc2ccccc21 (stereo not drawn)	78	77	97	102	80	-10*
COc1ccc(C(C(=O)NC2CCCCC2)N(Cc2cccs2)C(=O)Cc2c[nH]c3ccccc23)cc1 (stereo not drawn)	x	70	x	x	54	-6.4*
Cc1cc(C)n(-c2nnc(C)n2/N=C/c2ccccc2OCc2ccccc2Cl)n1	16*	26	77	61	33	-5.6*
CCC(C)(C(=O)NC1CCCCC1)N(Cc1cccs1)C(=O)Cc1cccs1 (stereo not drawn)	95	70	84	103	76	-7.7*
Cc1cc(Oc2nc3c(C)cccn3c(=O)c2/C=C(\C#N)S(=O)(=O)c2ccc(Cl)cc2)ccc1Cl	x	3.9*	x	x	1.4*	x
CCOC(=O)N1CCN(C(=S)Nc2cc(OC)c(OC)cc2C(=O)OC)CC1	x	111	x	x	101	1.1
COc1cc2c(cc1NC(=O)CSc1nnc(Cc3cccs3)n1C)oc1ccccc12	3.9*	87	94	58	95	-1.5
CC1=C(C(=O)OC(C)C)C(c2ccc(Br)s2)NC(=O)N1C (stereo not drawn)	110	82	86	93	72	-4.4*
N#CCC(=O)NCCCc1ccccc1	x	98	x	x	96	x
Cc1ccc(N(CC(=O)NCCSCc2ccco2)S(C)(=O)=O)cc1	86	97	88	80	89	0.3
CC(C)Oc1ccc(/C(O)=C2/C(=O)C(=O)N(CCN(C)C)C2c2cccs2)cc1 (stereo not drawn)	x	93	x	x	100	x
Oc1ccc(Cl)cc1-c1cc(-c2ccccc2)n[nH]1	4.3*	10	77	31	16	0.017
O=C(NC1CCCC1)c1ccccc1-c1ccccc1	x	99	x	x	95	x
CC(=O)O[C@]1(C(C)=O)CC[C@H]2[C@@H]3C=C(Cl)C4=CC(=O)CC[C@]4(C)[C@H]3CC[C@@]21C	19*	65	80	87	62	-0.64
Cc1cccc(Nc2nc(N)nc(CN3CCN(c4ccccc4F)CC3)n2)c1	x	x	x	x	x	-4.9*
CCNC(=S)N/N=C/c1ccc(OCc2ccc(C(=O)OC)cc2)cc1	x	101	x	x	102	x
O=C(NCc1ccco1)c1sc(=S)n2c1[nH]c(=O)c1ccccc12	88	90	102	92	84	-2.7
O=C(CCCCn1c(=O)c2ccccc2n(Cc2ccc(F)cc2Cl)c1=O)NCc1ccco1	24*	61	88	64	65	x
Cc1ccc(-n2c(SCC3CNC(=O)O3)nnc2-c2ccccc2)cc1C (stereo not drawn)	x	84	x	x	86	x
CCOC(=O)C1=C(O)/C(=C/c2ccc(C)o2)SC1=NC(=O)c1ccccc1C	17*	x	58	64	x	x
Brc1cccc(-c2nnc(SCc3ccon3)n2-c2ccccc2)c1	69	82	95	94	75	-4.6*
COc1ccccc1OCC(=O)Nc1sc2c(c1C(=O)NCC1CCCO1)CCC2 (stereo not drawn)	x	96	x	x	94	-3.3
O=C(CCN1CCC(c2ccccc2)C1)c1ccccc1 (stereo not drawn)	x	87	x	x	96	2.2
Cc1cc(NC(=O)CSc2nnc(-c3ccco3)n2Cc2ccccc2)no1	78	93	101	98	84	1.7
c1ccc(C2=Nn3c(nnc3-c3cc(-c4ccccc4)n[nH]3)SC2)cc1	40*	77	63	90	79	-0.7
CCOc1cc(/C=N/Nc2ncnc(Cl)c2N)ccc1O	x	94	x	x	99	x
CCc1nnc(NC(=O)CSc2nnc(-c3ccccc3O)n2-c2ccc(C)cc2C)s1	x	23	65	62	24	-9*
Cc1occc1-c1nnc(SCC(=O)Nc2ccc(F)cc2)n1Cc1ccccc1	65	104	86	85	95	-6.2*

Source: PubChem
